Results pooled from the literature.
Protocols differ between the studies behind these lines.
Target: Tyrosine-protein kinase Yes (YES1, Homo sapiens, UniProt P07947)

SMILES | effect on | technique | concentration | remaining binding [%]
O=C(c1ccc(Nc2ncc(Cl)c(-c3ccc(Cl)s3)n2)cc1)N1CCC(N2CCCC2)CC1 | binding | competition with immobilised ligand | 1 µM | 55
CN(C)c1ncc(F)c(-c2cnn3ncccc23)n1 | binding |  | 1 µM | 78
O=C(NCCCN1CCOCC1)c1ccc(Nc2nccc(-c3cc4ccccc4s3)n2)cc1 | binding | competition with immobilised ligand | 1 µM | 91
CC(=O)C1=C(C)N(c2cccc(C(F)(F)F)c2)C(=O)N[C@@H]1c1ccc(C#N)nc1 | cell-free assay | competition with immobilised ligand | 1 µM | 81.1
COc1cnc(Nc2cccc(S(N)(=O)=O)c2)nc1N1CCN(c2ccccc2)CC1 | binding | competition with immobilised ligand | 1 µM | 89
CN([C@@H]1CCc2c(CC(=O)O)c3cc(S(C)(=O)=O)ccc3n2C1)S(=O)(=O)c1ccc(F)cc1 | cell-free assay | competition with immobilised ligand | 1 µM | 88
CN(C)c1nccc(-c2cnn3ncccc23)n1 | binding |  | 1 µM | 78
Nc1ncc2c(n1)-c1c([nH]c3ccc(C#CC4CC4)cc13)CCCC2 | binding | competition with immobilised ligand | 1 µM | 100
F[C@@H]1CCN(c2nccc(-c3cnn4ncccc34)n2)C1 | binding |  | 1 µM | 90
O=C(NCc1ncc(C(F)(F)F)cc1Cl)c1ccc2c(c1)C1(CCS(=O)(=O)CC1)[C@H](C1CC1)N2S(=O)(=O)c1ccc(F)cc1 | cell-free assay | competition with immobilised ligand | 1 µM | 90
CN1CCN(c2ccc(Nc3nccc(-c4ccccc4)n3)cc2C(F)(F)F)CC1 | binding |  | 10 µM | 56
CC(=O)Nc1c(C(C)=O)c(=O)n(C)c2nc(-c3ccc(Cl)cc3Cl)c(-c3ccc(Cl)cc3)cc12 | cell-free assay | competition with immobilised ligand | 1 µM | 100
C[C@H]1CCN(c2nccc(-c3cnn4ncccc34)n2)C1 | binding |  | 1 µM | 94
O=C(NCC1CCOCC1)c1n[nH]cc1NC(=O)c1c(F)cccc1F | binding | competition with immobilised ligand | 1 µM | 99
CNC(=O)[C@@H]1CC[C@@H](n2c(-c3ccc4cnccc4c3)nc3ccc(C(=O)NCc4cccc(C(N)=O)c4)cc32)C1 | binding | competition with immobilised ligand | 1 µM | 100
O=C(c1ccc(Nc2ncc(Cl)c(-c3cc4ccccc4s3)n2)cc1)N1CCC(N2CCCC2)CC1 | binding | competition with immobilised ligand | 1 µM | 71
CN(CCCC(F)(F)F)c1nccc(-c2cnn3ncccc23)n1 | binding |  | 1 µM | 94
C=CC(=O)N1CCC(C(=O)NCC(=O)N2CCN(c3nc(-c4cnc(N)nc4C(F)F)nc(N4CCOCC4)n3)CC2)CC1 | binding | competition with immobilised ligand | 1 µM | 97
CN(C)c1ncnc(-c2ccc3nc(Nc4cc(CN5CCN(C(=O)CC(F)(F)F)CC5)ccn4)[nH]c3c2)c1Cl | cell-free assay | competition with immobilised ligand | 1 µM | 76
COc1ccnn2ncc(-c3ccnc(N(C)C)n3)c12 | binding |  | 1 µM | 100
CCN1CCN(Cc2ccc(C(=O)Nc3ccc(C)c(Oc4ccc5c(c4)CC(=O)N5)c3)cc2C(F)(F)F)CC1 | binding | competition with immobilised ligand | 1 µM | 98
Cc1c(NC(=O)c2cc(C(N)=O)nc3cc(F)ccc23)c(C(F)(F)F)nn1Cc1ccc(C#N)cc1 | cell-free assay | competition with immobilised ligand | 1 µM | 66
N[C@@H]1CCN(c2nccc(-c3cnn4ncccc34)n2)C1 | binding |  | 1 µM | 100
CN(c1ccnc(CNc2nc(Nc3ccc4c(c3)CC(=O)N4)ncc2C(F)(F)F)n1)S(C)(=O)=O | cell-free assay | competition with immobilised ligand | 1 µM | 77
Cc1ccc(-n2nc(C(C)(C)C)cc2NC(=O)Nc2ccc(-n3c(N)c(C(N)=O)c4nc5ccc(NCCCN)cc5nc43)cc2)cc1 | cell-free assay | competition with immobilised ligand | 1 µM | 1.9
